# Sampled rows, rich in hits. Any-hit rate of the full collection: about 2.9%.
# Efflux pump mplx: inhibitors of Candida efflux pumps in yeast, primary screen, S. cerevisiae, Nile Red, multiplex; inhibition, % at 10 µM; S. cerevisiae Candida pump triplex; hit rate 0.44% among 330,000;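 active means plate passing quality check with inhibition over a set limit, or well fluorescence over plate mean plus 4 SD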;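 further: Nile Red retained in pooled yeast measured as flow cytometry median fluorescence; 0% = buffer negative control and 100% = Enniatin B positive control; higher means more Nile Red kept so more efflux inhibition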
# MC4R ag barr: MC4R agonists recruiting beta-arrestin, primary screen, cell-based, luminescence, agonist arm of biased-ligand search; Melanocortin receptor 4 (Homo sapiens), P32245; U2OS MC4R beta-arrestin complementation; percent of melanotan II response, DMSO zero; activation, % at 8.9 µM; hit rate 0.98% among 360,000; AID 540308, 2011;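 active means activation above a per-plate cutoff, the mean activation of sample wells on that plate plus 3 SD, cut at about 8% in these data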
# Target sequence (P32245 whole entry, looked up): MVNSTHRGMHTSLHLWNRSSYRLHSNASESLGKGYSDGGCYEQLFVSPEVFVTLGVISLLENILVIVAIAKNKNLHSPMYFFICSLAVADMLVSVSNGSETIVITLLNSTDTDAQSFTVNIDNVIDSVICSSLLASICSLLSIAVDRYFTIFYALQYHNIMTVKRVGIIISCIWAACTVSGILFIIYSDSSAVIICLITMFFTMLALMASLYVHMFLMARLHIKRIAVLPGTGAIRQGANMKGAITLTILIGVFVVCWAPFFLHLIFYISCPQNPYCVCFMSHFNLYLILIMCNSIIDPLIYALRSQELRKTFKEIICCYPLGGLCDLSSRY
# GalR3 antagonist: GalR3 antagonists in HEK293 cells, primary screen, cell-based, fluorescence readout; hit rate 0.44% among 360,000; AID 651719, 2012; HEK293 GalR3-CNG cAMP membrane potential fluorescence; galR3 body fused to GalR1 C-terminus; Galanin receptor type 3 (Homo sapiens), O60755; inhibition, % at 3 µM;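 active means inhibition above the screen-wide average plus 3 SD, cut at about 13% in these data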;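 further: forskolin and galanin both at EC90 stimulate the cells; cAMP rise reported by CNG channel membrane potential dye signal; 0% = forskolin plus galanin with DMSO and 100% = forskolin alone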
# Target sequence (O60755 1-299 limits assumed): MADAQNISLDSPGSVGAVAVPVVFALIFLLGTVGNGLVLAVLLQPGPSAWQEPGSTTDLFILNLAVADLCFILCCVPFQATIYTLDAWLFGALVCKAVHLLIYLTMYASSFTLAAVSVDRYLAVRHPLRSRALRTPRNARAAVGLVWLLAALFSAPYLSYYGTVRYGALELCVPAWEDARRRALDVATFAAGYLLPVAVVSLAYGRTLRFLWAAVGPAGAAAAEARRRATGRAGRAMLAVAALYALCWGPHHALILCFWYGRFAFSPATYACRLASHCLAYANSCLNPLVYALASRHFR
# Calb FLC: C. albicans growth inhibition with fluconazole, primary screen, CaCi-2 strain, Alamar Blue fluorescence | C. albicans CaCi-2 (fluconazole-resistant clinical isolate) + fluconazole, 48 h | growth inhibition, % (no concentration beside the values) | hit rate 0.57% among 300,000 | AID 1979, 2009;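 active means growth inhibition above about 58% in most replicates, limit read from the data, passing the limit was not always enough; inconclusive means exactly half the replicates above a set limit; inactive means most replicates below a set limit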;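 further: all wells also contain fluconazole at 8 µg/ml as a sub-toxic cotreatment; 0% = median of DMSO wells and 100% = median of geldanamycin control wells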
# TAG inh: inhibitors of triacylglycerol accumulation, primary screen, cell-based, uHTS, fluorescence, H9c2. H9c2 cells, Nile Red lipid (TAG) fluorescence; cells loaded with 200 µM oleic acid. inhibition, % at 12.5 µM. hit rate 0.66% among 230,000;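 active means pattern-corrected inhibition of lipid staining of at least 50% with the nuclear-stain viability signal not falling by more than 50%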;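 further: 0% = DMSO wells and 100% = triacsin C control wells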
# MC4R antag cAMP: MC4R antagonists of cAMP signaling, primary screen, cell-based, TR-FRET, antagonist arm of biased-ligand search; hit rate 0.48% among 360,000; MC4R-expressing cells, MTII-stimulated cAMP, LANCE TR-FRET; inhibition, % at 6.5 µM;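 active means inhibition above its plate's cutoff, the mean of tested wells on that plate plus 3 SD, cut at about 29% in these data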;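 further: 0% = Melanotan II alone and 100% = Melanotan II plus saturating MCL0020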
#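 Assay system: U2OS cells stably expressing human melanocortin 4 receptor (MC4R) / Dosing: 6.5 µM / Timing: compound 30 min, challenge 1 h, detection 1 h / Measured by: Eu-cAMP/anti-cAMP TR-FRET, emission 671 nm / Replicates: singlicate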
# cAMP nonselect: nonselective cAMP signaling inhibitors, parental cells, counter-screen for MC4R biased antagonist project, cell-based, TR-FRET, U2OS, forskolin, triplicate | inhibition, % at 6.5 µM | LANCE TR-FRET | hit rate 26% among 1,600 | AID 602193, 2012 | shares compounds with MC4R antag cAMP;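 active means mean inhibition over triplicates above the low-control well mean plus 3 SD, set per campaign, cut at about 13% in these data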;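 further: signal is single emission at 671 nm which falls as cellular cAMP rises; 0% = forskolin-stimulated wells and 100% = buffer without forskolin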
# MC4R antag conf: MC4R cAMP antagonists, retest, confirmation, cell-based, TR-FRET; inhibition, % at 6.5 µM; shares compounds with MC4R antag cAMP; hit rate 27% among 1,600; MC4R-expressing cells, MTII-stimulated cAMP; in the data active means inhibition above about 29%;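 further: 0% = agonist stimulated wells alone and 100% = agonist stimulated wells plus saturating reference antagonist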
# An asterisk follows results filed as active; ? = inconclusive; . = not tested or not shown; ! = not confirmed by another sample.
SMILES,Efflux pump mplx,MC4R ag barr,GalR3 antagonist,Calb FLC,TAG inh,MC4R antag cAMP,cAMP nonselect,MC4R antag conf
COC(=O)CNC(c1ccccc1)c1cc(Br)ccc1NC(=O)CCN1CCOCC1 (configuration not stated),0,2,0,-10,5,29*,6,-5
COC(=O)[C@]12C[C@H](CC(=O)N3CCC(c4ccccc4)CC3)C(=O)N(CCc3ccc(OC)c(OC)c3)C1=C[C@H](C(C)(C)C)O[C@@H]2C,.,.,-7,.,.,.,.,.
Cc1ccc(CC2C(=O)N(c3ccccc3)C(=O)C2C)cc1 (configuration not stated),0,0,-12,15,-9,32*,-1,3
CC(=O)Oc1ccc2nc(-c3ccc(Br)o3)oc(=O)c2c1,0,1,-8,3,6,32*,6,36*
O=C(c1cnc(Cl)c(Cl)c1)N1CCN(S(=O)(=O)c2ccc3ccccc3c2)CC1,.,-4,-4,.,0,36*,17*,54*
O=C(NCC(c1cccs1)N1CCOCC1)c1ccc(Cl)c([N+](=O)[O-])c1 (configuration not stated),0,-3,1,7,.,41*,16*,47*
Cc1ccc(C(=O)NCC(=O)OCC(=O)Nc2ccc(Cl)cc2C(F)(F)F)cc1C,0,4,1,-6,.,29*,6,18
CC(=O)c1ccc(NC(=O)c2ccc(C)c(S(=O)(=O)N3CCOCC3)c2)cc1,0,-3,-6,0,.,7,.,.
C=CCN=C1NC(c2cccc(Cl)c2)C(C(=O)OC)=C(C)N1C (configuration not stated),.,.,-6,.,.,.,.,.
COC(=O)C(Cc1ccccc1)NC(=O)CCNC(=O)c1ccc(Br)cc1 (configuration not stated),0,1,-1,-11,.,29*,-9,-20
COc1cccc(CC(=O)Nc2nc(-c3cc(OC)ccc3OC)cs2)c1,0,5,-5,3,27,34*,1,1
CC1CCN(S(=O)(=O)c2cnc(Cl)c(Br)c2)CC1,0,0,0,2,.,41*,15*,41*
Cc1cccc(NS(=O)(=O)c2ccccc2)n1,0,-1,-2,-12,.,-3,.,.
CC1=C/C(=N\OS(=O)(=O)c2ccccc2)C(C)=CC1=O,0,7,.,.,18,68*,39*,76*
Cc1cc(C(=O)COc2cc(F)ccc2[N+](=O)[O-])c(C)n1C1CC1,0,-1,2,9,8,29*,19*,48*
COc1ccc(/C=C2/SC(c3ccc(C)cc3)=NC2=O)cc1OC,0,0,10,21,-27,-1,.,.
CC#CC(=O)N1CCC(n2nccc2NC(=O)CCc2ccccc2)CC1,.,0,-2,.,-10,-1,.,.
OCCCN=c1cc(-c2ccccc2)oc2ccc(Cl)cc12,0,0,2,14,16,-1,.,.
C(=N\NC1=Nc2cccc3cccc1c23)/c1cccnc1,0,-2,-6,72,11,2,.,.
O=S1(=O)N[C@H](Cc2ccccc2)COc2cccc(N3CCCCC3)c21,.,.,-6,.,.,.,.,.
Cc1cc(-c2cc(NC(=O)Cc3c[nH]c4ccccc34)ccc2Nc2cccnc2)ccc1F,.,.,-7,.,.,.,.,.
Cc1cc(C(=O)COC(=O)C2=NN(c3ccccc3)C(=O)CC2)c(C)n1CC(F)(F)F,0,2,-7,-14,14,30*,0,-6
CC(C)(C)c1ccc(C(=O)O)c(C(=O)c2ccccc2)c1,0,5,-10,-1,7,31*,3,-8
CCSc1nnc(NC(=O)c2nc(S(=O)(=O)Cc3ccc(F)cc3)ncc2Cl)s1,0,-2,-8,3,.,49*,14*,20
Cc1cc(C)c(S(=O)(=O)NCC(=O)NCc2ccccn2)c(C)c1,0,-3,-2,7,-3,30*,0,-2
SMILES,Efflux pump mplx,MC4R ag barr,GalR3 antagonist,Calb FLC,TAG inh,MC4R antag cAMP,cAMP nonselect,MC4R antag conf
NC(=NCCCCCCN=C(N)/N=C(\N)Nc1ccc(Cl)cc1)/N=C(\N)Nc1ccc(Cl)cc1,0,2,-3,106*,-5,80*!,-11,71*
COc1ccc(C(=O)/C=C/C(=O)N(CC(=O)NC2CCCCC2)Cc2ccccc2OC)c(O)c1,.,-6,-3,-10,57,48*,7,14
N#Cc1cccc2c1-c1ccccc1/C2=N/NC(N)=O,0,0,.,-13,.,-9,.,.
O=C(NNC1CC(=O)N(c2ccccc2)C1=O)c1ccco1 (configuration not stated),0,-2,-6,-9,2,21,.,.
COc1ccc(N2CCN(C(=O)Nc3ccccc3Cl)CC2)cc1,0,2,10,-53,-9,37*,-1,4
CCCCn1c(=O)[nH]c(=O)c2c1nc(-c1ccc(C#N)cc1)n2C1CCCC1,0,0,0,2,2,29*,3,8
O=C(Nc1ccc2ccccc2c1)C(c1ccccc1)n1c(=O)c(-c2cc3ccccc3[nH]2)nc2ccccc21 (configuration not stated),.,.,-6,.,.,.,.,.
CC(C)C1CC(CCNCc2ccc3c(c2)OCO3)(c2ccccc2)CCO1 (configuration not stated),0,3,-7,-8,11,34*,0,41*
O=[N+]([O-])c1ccc(N2CCN(c3ccccc3)CC2)nc1,0,0,-9,-1,.,2,.,.
CNC(=O)NC(=O)CSc1nc(-c2cccs2)c(C#N)c(=O)[nH]1,.,-1,4,11,-1,121*,87*,153*
Cc1ccc(-c2cc3ccccc3nc2N2CCOCC2)cc1,0,2,-3,-30,.,34*,-1,-3
N#C/C(=N\O)c1nc2ccccc2s1,0,-2,-5,25,-4,8,.,.
O=C(CC[C@H]1O[C@@H](n2ccc(=O)[nH]c2=O)[C@H](O)[C@@H]1O)N[C@H](Cc1ccccc1)C(=O)NCC1CCCCC1,.,.,-5,.,.,.,.,.
CC(C)c1ccc(OCC(=O)NC(=S)Nc2ccc3c4c(cccc24)CC3)cc1,0,0,-3,-2,.,38*,20*,37*

# Compound activity: PubChem BioAssay, several laboratories
